High-throughput results (PubChem)
This is a sample that favours compounds with a hit; in the whole collection about 4.1% have one here.
KCNQ1 act: potentiates or activates the human KCNQ1 potassium channel. hit rate 0.35% among 310,000. AID 2648. B-score at 10 µM. CHO-K1 KCNQ1, thallium flux FluxOR fluorescence; stronger effect = higher value;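 active = fluorescence ratio B-score, a plate-corrected score, at least three library SD, with initial intensity B-score within 5 SD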
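Test system: CHO-K1 cells stably expressing KCNQ1 / Medium: assay buffer / Also added: depolarizing K+/Tl+ stimulus, K2SO4 and Tl2SO4 each 12.5 mM in 5x stock / Incubation: 90 min dye loading and 20 min compound exposure, both at room temperature / Signal: thallium influx via FluxOR fluorescence, kinetic imaging / Evaluation: B score of baseline-normalized fluorescence ratio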
KCNQ1 inh: blocks the human KCNQ1 potassium channel. CHO-K1 KCNQ1, FluxOR thallium flux fluorescence; stronger effect = higher value. P51787. B-score at 10 µM. hit rate 1.3% among 310,000;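 active = compounds whose thallium flux B-score, printed positive for inhibition, exceeds three library SD while starting fluorescence stays within three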;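 also: channel opened by potassium depolarization with thallium stimulus after 20 min compound exposure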
KCNK9 block: blocks the human KCNK9 two-pore domain potassium channel | Q9NPC2 | HEK293 KCNK9, FluxOR thallium flux fluorescence; stronger effect = lower value | B-score at 10 µM | hit rate 1.2% among 310,000 | AID 488922;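 active = ratio B-score over 3 SD below the library mean, with starting fluorescence within 5 SD of its mean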;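 also: negative B-score means less thallium flux so channel inhibition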
hERG rescue: hERG (human) protection from proarrhythmic block. Q12809. CHO-hERG, FluxOR thallium flux, dofetilide IC70 present. activation (rescue from dofetilide block), less the hit threshold, % at 10 µM. hit rate 0.51% among 310,000;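 active = activation above the mean of controls blocked by dofetilide plus 5 SD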;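 also: thallium influx through hERG after potassium depolarization seen as dye fluorescence rise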
Target sequence (Q12809 whole entry, looked up): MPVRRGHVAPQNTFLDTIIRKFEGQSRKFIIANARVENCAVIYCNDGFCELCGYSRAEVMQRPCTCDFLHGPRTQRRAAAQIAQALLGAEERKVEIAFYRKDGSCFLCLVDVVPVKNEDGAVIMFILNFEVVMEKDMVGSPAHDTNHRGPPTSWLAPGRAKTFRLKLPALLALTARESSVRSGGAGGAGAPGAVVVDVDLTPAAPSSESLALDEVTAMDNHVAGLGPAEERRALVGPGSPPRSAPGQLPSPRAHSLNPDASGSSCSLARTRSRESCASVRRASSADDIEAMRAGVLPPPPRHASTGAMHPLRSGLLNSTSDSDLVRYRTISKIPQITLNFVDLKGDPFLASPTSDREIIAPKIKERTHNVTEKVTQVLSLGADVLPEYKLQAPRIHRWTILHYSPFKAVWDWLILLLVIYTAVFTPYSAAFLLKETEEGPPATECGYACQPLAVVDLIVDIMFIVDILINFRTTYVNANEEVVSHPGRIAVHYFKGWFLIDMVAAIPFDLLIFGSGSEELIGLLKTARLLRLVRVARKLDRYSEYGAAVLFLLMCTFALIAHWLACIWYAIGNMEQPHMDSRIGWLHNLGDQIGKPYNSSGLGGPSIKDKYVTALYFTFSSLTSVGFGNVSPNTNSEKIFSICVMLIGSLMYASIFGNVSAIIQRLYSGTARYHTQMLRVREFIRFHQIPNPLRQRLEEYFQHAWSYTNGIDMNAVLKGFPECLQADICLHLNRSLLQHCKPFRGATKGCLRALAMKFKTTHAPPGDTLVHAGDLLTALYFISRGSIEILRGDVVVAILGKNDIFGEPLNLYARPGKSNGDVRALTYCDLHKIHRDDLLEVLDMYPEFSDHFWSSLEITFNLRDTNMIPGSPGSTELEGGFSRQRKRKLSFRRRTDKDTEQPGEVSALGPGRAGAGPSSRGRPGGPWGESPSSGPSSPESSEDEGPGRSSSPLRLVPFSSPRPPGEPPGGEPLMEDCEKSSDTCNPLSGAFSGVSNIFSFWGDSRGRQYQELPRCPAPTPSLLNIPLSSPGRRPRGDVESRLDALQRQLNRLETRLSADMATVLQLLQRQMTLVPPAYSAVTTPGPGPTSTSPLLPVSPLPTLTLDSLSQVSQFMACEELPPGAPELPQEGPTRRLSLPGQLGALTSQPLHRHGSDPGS
Cl transport mod: KCC2 (human) Cl- transport modulation | hit rate 2.2% among 190,000 | B-score of Tl+ flux slope (higher = more flux/activation; lower = inhibition) at 10 µM | KCC2 cells, thallium flux FluoZin-2 fluorescence;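 active = thallium flux slope and its plate-corrected score both differing from the plate sample mean at a set confidence after two filtering rounds, in either direction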;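 also: slope of fluorescence scaled to starting intensity during 10 to 20 s after thallium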
KCNK3 inh: human KCNK3 channel inhibition, primary screen; AID 602410; hit rate 0.84% among 340,000; O14649; CHO-KCNK3 thallium flux, FluxOR fluorescence; stronger effect = lower value; B-score at 10 µM;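 active = B-score under library mean minus 4 SD, starting fluorescence ratio at most library mean plus 5 SD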;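 also: more negative B-score means stronger inhibition of thallium flux through KCNK3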
* marks the source's active call; other numbers are inactive results; i = inactive; nt = no result given.

SMILES	KCNQ1 act	KCNQ1 inh	KCNK9 block	hERG rescue	Cl transport mod	KCNK3 inh
COc1ccc(C(CCNCc2ccc(OC(C)C)cc2)c2ccccc2OC)cc1 (centres undefined)	i	6*	i	-19.8	nt	i
O=C(CSCc1cccc(Cl)c1)NCc1ccc2c(c1)OCO2	i	i	i	-11.3	-0.49	i
O=C(O)C12C3CCC(O3)C1(C(=O)O)C1CCC2O1 (centres undefined)	nt	nt	nt	nt	nt	i
Cn1c(=O)c2ncn(CC(=O)O)c2n(C)c1=O	i	i	i	-7.9	1.02	i
N#C/C=C1/NC(=O)c2ccccc2S1	i	i	i	-3.6	18.9*	i
CCn1nnc2c(=O)oc3ccccc3c21	i	i	i	-4.7	-4.29	i
O=C(N/N=C/c1ccccn1)c1[nH]c2ccc([N+](=O)[O-])cc2c1-c1ccccc1	i	10*	i	-19.0	2.74	i
O=C(N=Nc1c(O)[nH]c2ccc([N+](=O)[O-])cc12)c1cc(-c2ccccc2Cl)nc2ccccc12	i	i	i	15.3*	0.697	i
Cc1nc2nc[nH]n2c(=O)c1CCC(C)C	i	i	i	3.6	-0.167	i
COC(=O)c1cc(=O)n(Cc2ccc3c(c2)OCO3)c(=Nc2ccc(F)cc2)s1	i	6*	-8.04*	-8.4	1.01	i
COc1cccc(-c2noc(C(C)n3nc(C)c([N+](=O)[O-])c3C)n2)c1 (centres undefined)	i	i	i	-6.5	0.372	i
O=[N+]([O-])c1ccc(N2N=C(c3ccccc3)CC2c2ccccc2O)cc1 (centres undefined)	i	i	i	-6.7	nt	i
CC1=NN(c2ccccc2)C(=O)/C1=C/c1c(O)n(-c2ccc(F)c(Cl)c2)[nH]c1=O	12*	i	i	-27.0	-8.28*	nt
CC(C)CC(=O)N1CCN(S(C)(=O)=O)CC1	i	i	i	-2.2	6.37*	i
CCOc1ccc(CNCCN2CCCC2)cc1	i	7*	i	-9.4	nt	i
CC(C)(C)NC(=O)COc1ccc(-c2ccccc2)cc1	i	i	-7.7*	-18.1	-0.0315	i
COC(=O)CNC(=O)C(Cc1c[nH]c2ccccc12)NC(=O)Oc1ccccc1 (centres undefined)	i	i	i	-7.3	0.481	i
CC(C)CCOP(=O)(c1ccccc1)c1ccccc1	i	i	-6.75*	-7.3	-0.251	i
COc1cccc(C(=O)NCc2ccc(N3CCN(C(=O)OC(C)(C)C)CC3)cc2)c1	i	i	i	-13.5	nt	i
CC1CCCC(NC(=S)NC(=O)c2ccccc2Br)C1C (centres undefined)	8*	i	i	7.2*	23*	i
N#CC(c1cccc(Cl)c1)c1ccc2c(C(F)(F)F)cc(C(F)(F)F)nc2n1 (centres undefined)	76*	i	i	-4.7	28.9*	i
C/C=C/C=C(/NC(=O)c1ccccc1)C(=O)Nc1ccccc1	i	i	i	-5.7	nt	i
O=C(Cn1c(=O)oc2ccc(Cl)cc21)Nc1ccon1	i	i	i	-3.7	nt	i
Cc1ccccc1CSc1nnc(-c2ccco2)n1Cc1ccco1	i	i	i	-10.9	nt	i
Cc1c(-c2ccccc2)oc2c(C(=O)N3CCN(c4ccc([N+](=O)[O-])cc4)CC3)cccc2c1=O	i	i	-7.06*	-18.4	-0.489	i
SMILES	KCNQ1 act	KCNQ1 inh	KCNK9 block	hERG rescue	Cl transport mod	KCNK3 inh
CC(C)c1ccc2c(c1)CCC1C(C)(CN)CCCC21C (centres undefined)	i	9*	i	-12.0	0.0248	i
O=C(Cn1c(=O)n(-c2ccccc2)c(=O)c2sccc21)N1CCCC1	i	6*	i	-24.4	nt	i
CC1CNc2c(cccc2S(=O)(=O)N[C@@H](CCCN=C(N)N)C(=O)N2CC[C@@H](C)C[C@@H]2C(=O)O)C1 (some centres undefined)	nt	nt	nt	nt	0.979	nt
CCCN(CCC)S(=O)(=O)c1ccc(C(=O)OCCN2C(=O)c3cccc4c(N5CCOCC5)ccc(c34)C2=O)cc1	i	10*	i	-17.9	i	i
CC(C)n1c(=S)[nH]c2ccccc2c1=O	i	i	i	-7.3	37.5*	i
CCC(Oc1ccccc1)C(=O)Nc1ccc(S(=O)(=O)N2CCOCC2)cc1 (centres undefined)	i	i	i	5.0*	0.822	i
CSc1ccc(C(=O)C2CCCN(C(=O)CCCn3cncn3)C2)cc1 (centres undefined)	i	i	i	-4.5	0.0648	i
Cc1cccc(Nc2nc(N)c([N+](=O)[O-])c(NCc3ccco3)n2)c1	i	6*	i	-4.6	-0.946	i
CCOc1ccccc1OCCN1CCCC1	i	i	i	-0.9	nt	i
CC(C(=O)Nc1cccc(Br)c1)c1ccc([N+](=O)[O-])cc1 (centres undefined)	i	6*	i	-7.2	-1.08	i
COc1ccccc1-c1ccc(SCC(=O)Nc2cc(C)on2)nn1	i	i	i	-4.9	-2.8	i
N#CCCN(Cc1ccccc1)C(=S)NC(=O)c1ccccc1	i	i	i	-1.7	nt	i
COc1ccccc1C=NNC(=O)c1ccccc1OCCOc1ccccc1	nt	nt	nt	nt	nt	-10.2*
CCCNC(=O)NC(=O)CSc1nncs1	i	i	i	-8.5	-0.0758	i
O=C(NC(=S)Nc1nc(-c2ccc([N+](=O)[O-])cc2)cs1)c1ccco1	21*	i	i	15.2*	nt	i
Cc1[nH]n(-c2ccccc2)c(=O)c1C=NC1CCCCC1	i	i	i	-1.6	0.352	i
CCOc1ccc(N2CC(C(=O)Nc3ccccc3OC)CC2=O)cc1 (centres undefined)	i	i	i	-4.1	0.247	i
COc1ccc(/C(O)=C/c2nc3ccc(C(=O)NCCc4cccc(C)c4)cc3[nH]c2=O)cc1OC	i	i	-8.03*	-12.1	-0.0698	i
CCN(CC)CC(=O)Nc1ccc2c(c1)N(C(=O)CN(CC)CC)c1ccccc1CC2	i	i	i	-5.9	nt	i
Cc1ccc(CNC(=O)C2CCN(S(=O)(=O)c3cccs3)CC2)cc1	i	i	i	0.9	nt	i
CC(C)(C)c1ccc(C(=O)NC(=S)NNC(=O)COc2ccccc2)cc1	30*	i	i	-4.8	nt	i
COc1ccc(S(=O)(=O)N2CCC(C(=O)N3CCCCCC3)CC2)cc1	i	i	i	-9.9	0.235	i
CCC(C)n1cnc2c(c1=O)c1nc3ccccc3nc1n2Cc1ccc2c(c1)OCO2 (centres undefined)	i	7*	-7.17*	-8.9	-1.55	nt
Cc1ccc(S(=O)(=O)Nc2cccc3ncccc23)cc1	i	i	i	-8.2	0.631	i
